Source: ChEMBL document CHEMBL3352339, “Implications of N-capped urea/thiourea and C-capped 3-(1-piperazinyl)-1,2-benzisothiazole with bridging Gly-Val/Phe-Gly-Val-Pro as therapeutic targets” (Eur J Med Chem, 2014)
In brackets after ≈: the same amount, converted by molar mass. Starred links: 1 amine or outer side, 2 acyl side, 3 side chain; linkers in the order of their positions; H or OH if unused. Residues, ends and D or L forms follow the SMILES beside them. *: point of attachment. Thiocarbamoyl(N-2-FPh) = Fc1ccccc1NC(=S)*; X1 = c1ccc2c(N3CCN(*)CC3)nsc2c1; NH(4-F-phenyl) = Fc1ccc(N*)cc1; NH(2-F-phenyl) = Fc1ccccc1N*; X2 = Fc1ccc(NC(=S)*)cc1; CO = O=C([*:1])[*:2]; X6 = Fc1cccc(N*)c1

What was measured:
[1] = system: Escherichia coli; experiment: Antibacterial activity against Escherichia coli at 50 ug/mL incubated for 24 hrs by agar well diffusion method; type: functional; details: read-out: IZ
Procedure, shortened: (§1)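 Agar well diffusion against the bacterial isolate, with streptomycin as the reference drug. Read-out is the average diameter (mm) of the growth-inhibition zone around the well.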

[2] = system: Staphylococcus; experiment: Antibacterial activity against Coagulase positive Staphylococcus at 50 ug/mL incubated for 24 hrs by agar well diffusion method; type: functional; details: read-out: IZ; procedure, shortened: as §1
[3] = system: Xanthomonas oryzae; experiment: Antibacterial activity against Xanthomonas oryzae at 50 ug/mL incubated for 24 hrs by agar well diffusion method; type: functional; details: read-out: IZ
[4] = system: Aspergillus niger; experiment: Antifungal activity against Aspergillus niger incubated for 48 to 72 hrs by agar microdilution method; type: functional
Procedure, shortened: (§2)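 MIC by microdilution against the fungal strain, limited to compounds showing significant zones in the diffusion assay. Bavistin was used as the reference.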

[5] = system: Aspergillus flavus; experiment: Antifungal activity against Aspergillus flavus at 50 ug/mL incubated for 3 days by agar well diffusion method; type: functional; details: 72 h, read-out: IZ
Procedure, shortened: (§3)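 Fungal growth inhibition measured by agar well diffusion, with bavistin as the reference. Records the mean inhibition-zone diameter (mm) around each well.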

[6] = Antiglycation activity using bovine serum albumin incubated at 37 degC for 7 days by spectrofluorimetry; type: physicochemical
Procedure, shortened: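 Glycation of bovine serum albumin, with rutin as the reference standard. IC50 values are averages of triplicate runs.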

[7] = system: Klebsiella pneumoniae; experiment: Antibacterial activity against Klebsiella pneumoniae incubated for 24 hrs by agar microdilution method; type: functional
[8] = system: Fusarium verticillioides; experiment: Antifungal activity against Fusarium moniliforme incubated for 48 to 72 hrs by agar microdilution method; type: functional; procedure, shortened: as §2
[9] = target: Urease (Canavalia ensiformis, UniProt P07374); experiment: Inhibition of jack bean urease assessed as reduction in ammonia production incubated at 30 degC for 15 mins by indophenol method
Procedure, shortened: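 Inhibition of jack bean urease, with thiourea as the reference standard. IC50 values are the average of triplicate runs.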

[10] = system: Escherichia coli; experiment: Antibacterial activity against Escherichia coli incubated for 24 hrs by agar microdilution method; type: functional
[11] = system: Xanthomonas oryzae; experiment: Antibacterial activity against Xanthomonas oryzae incubated for 24 hrs by agar microdilution method; type: functional
[12] = Inhibition of sheep stomach parietal cells gastric H+/K+-ATPase activity assessed as reduction in inorganic phosphorus production by Fiske Subbarow's method; type: tissue-based, Ovis aries; details: read-out: IC50
Procedure, shortened: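 Inhibition of purified H+/K+-ATPase, with omeprazole as the reference. IC50 is the mean of triplicate runs.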

[13] = system: Fusarium oxysporum; experiment: Antifungal activity against Fusarium oxysporum at 50 ug/mL incubated for 3 days by agar well diffusion method; type: functional; details: 72 h, read-out: IZ; procedure, shortened: as §3
[14] = system: Fusarium verticillioides; experiment: Antifungal activity against Fusarium moniliforme at 50 ug/mL incubated for 3 days by agar well diffusion method; type: functional; details: 72 h, read-out: IZ; procedure, shortened: as §3
[15] = system: Aspergillus niger; experiment: Antifungal activity against Aspergillus niger at 50 ug/mL incubated for 3 days by agar well diffusion method; type: functional; details: 72 h, read-out: IZ; procedure, shortened: as §3
[16] = system: Aspergillus flavus; experiment: Antifungal activity against Aspergillus flavus incubated for 48 to 72 hrs by agar microdilution method; type: functional; procedure, shortened: as §2
[17] = system: Staphylococcus; experiment: Antibacterial activity against Coagulase positive Staphylococcus incubated for 24 hrs by agar microdilution method; type: functional
[18] = system: Fusarium oxysporum; experiment: Antifungal activity against Fusarium oxysporum incubated for 48 to 72 hrs by agar microdilution method; type: functional; procedure, shortened: as §2

Sequence of Urease (P07374 whole entry): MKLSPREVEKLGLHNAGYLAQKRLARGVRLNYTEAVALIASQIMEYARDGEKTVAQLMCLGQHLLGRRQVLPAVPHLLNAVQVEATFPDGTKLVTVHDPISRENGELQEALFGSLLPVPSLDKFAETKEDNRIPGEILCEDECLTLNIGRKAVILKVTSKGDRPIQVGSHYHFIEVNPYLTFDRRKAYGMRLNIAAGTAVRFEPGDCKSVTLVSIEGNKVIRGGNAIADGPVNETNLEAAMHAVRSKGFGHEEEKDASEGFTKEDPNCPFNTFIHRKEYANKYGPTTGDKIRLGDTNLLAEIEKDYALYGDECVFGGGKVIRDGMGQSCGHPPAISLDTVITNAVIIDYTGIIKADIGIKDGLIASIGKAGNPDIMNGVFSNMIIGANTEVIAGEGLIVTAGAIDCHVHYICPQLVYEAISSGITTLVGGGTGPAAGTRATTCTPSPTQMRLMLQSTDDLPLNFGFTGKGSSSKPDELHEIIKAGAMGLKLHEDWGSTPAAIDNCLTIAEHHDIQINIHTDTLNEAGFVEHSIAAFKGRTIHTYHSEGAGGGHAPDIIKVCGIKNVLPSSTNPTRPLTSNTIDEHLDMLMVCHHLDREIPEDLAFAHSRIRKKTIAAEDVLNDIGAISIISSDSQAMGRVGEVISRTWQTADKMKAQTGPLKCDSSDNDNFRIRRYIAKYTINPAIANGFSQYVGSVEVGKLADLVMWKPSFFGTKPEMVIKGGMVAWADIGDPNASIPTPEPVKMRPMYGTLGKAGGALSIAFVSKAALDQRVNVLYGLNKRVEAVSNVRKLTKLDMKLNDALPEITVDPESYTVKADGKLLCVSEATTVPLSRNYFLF

Structure (SMILES)	zone of inhibition at 50 µg/mL [1] [mm]	zone of inhibition at 50 µg/mL [2] [mm]	zone of inhibition at 50 µg/mL [3] [mm]	MIC [4] [µg/mL]	zone of inhibition at 50 µg/mL [5] [mm]	IC50 [6] [µM]	MIC [7] [µg/mL]	MIC [8] [µg/mL]	IC50 [9] [µM]	MIC [10] [µg/mL]	MIC [11] [µg]	IC50 [12] [µM]	zone of inhibition at 50 µg/mL [13] [mm]	zone of inhibition at 50 µg/mL [14] [mm]	zone of inhibition at 50 µg/mL [15] [mm]	MIC [16] [µg/mL]	MIC [17] [µg/mL]	MIC [18] [µg/mL]
CC(C)[C@H](NC(=O)CNC(=O)[C@H](Cc1ccccc1)NC(=O)CNC(=S)Nc1ccc(F)cc1)C(=O)N1CCC[C@H]1C(=O)N1CCN(c2nsc3ccccc23)CC1 (X2-GFGVP-X1)	35	35	34	9.75 (≈ 11.7 µM)	36	42	8.5 (≈ 10.2 µM)	9.75 (≈ 11.7 µM)	33	9 (≈ 10.8 µM)	7.5	72	35	36	35	10.2 (≈ 12.3 µM)	9 (≈ 10.8 µM)	11 (≈ 13.3 µM)
CC(C)[C@H](NC(=O)CNC(=S)Nc1ccc(F)cc1)C(=O)NCC(=O)N[C@H](C(=O)N1CCC[C@H]1C(=O)N1CCN(c2nsc3ccccc23)CC1)C(C)C (X2-GVGVP-X1)	32	31	29	10.5 (≈ 13.4 µM)	34	34	10 (≈ 12.8 µM)	11 (≈ 14.1 µM)	35	10.2 (≈ 13.1 µM)	9.5	76	35	35	35	12.8 (≈ 16.3 µM)	10.8 (≈ 13.7 µM)	13.2 (≈ 16.9 µM)
CC(C)[C@H](NC(=O)CNC(=O)[C@H](Cc1ccccc1)NC(=O)CNC(=O)Nc1ccccc1F)C(=O)N1CCC[C@H]1C(=O)N1CCN(c2nsc3ccccc23)CC1 ({NH(2-F-phenyl)-CO}-GFGVP-X1)	30	29	28	14 (≈ 17.2 µM)	28	53	12.2 (≈ 15 µM)	10 (≈ 12.3 µM)	41	12.8 (≈ 15.7 µM)		110	29	26	29	14.2 (≈ 17.5 µM)	12.2 (≈ 15 µM)	14 (≈ 17.2 µM)
CC(C)[C@H](NC(=O)CNC(=O)Nc1ccccc1F)C(=O)NCC(=O)N[C@H](C(=O)N1CCC[C@H]1C(=O)N1CCN(c2nsc3ccccc23)CC1)C(C)C ({NH(2-F-phenyl)-CO}-GVGVP-X1)	25	25	23	16.8 (≈ 21.9 µM)	24	54	17 (≈ 22.2 µM)	15.5 (≈ 20.2 µM)	42	15.8 (≈ 20.6 µM)		100	22	26	25	17.8 (≈ 23.2 µM)	16.8 (≈ 21.9 µM)	16.8 (≈ 21.9 µM)
CC(C)[C@H](NC(=O)CNC(=O)[C@H](Cc1ccccc1)NC(=O)CNC(=O)Nc1ccc(F)cc1)C(=O)N1CCC[C@H]1C(=O)N1CCN(c2nsc3ccccc23)CC1 ({NH(4-F-phenyl)-CO}-GFGVP-X1)	33	32	31	10.5 (≈ 12.9 µM)	31	44	9.25 (≈ 11.4 µM)	11 (≈ 13.5 µM)	35	11 (≈ 13.5 µM)	8.75	80	32	31	30	11 (≈ 13.5 µM)	11.2 (≈ 13.8 µM)	12.2 (≈ 15 µM)
CC(C)[C@H](NC(=O)CNC(=S)Nc1ccccc1F)C(=O)NCC(=O)N[C@H](C(=O)N1CCC[C@H]1C(=O)N1CCN(c2nsc3ccccc23)CC1)C(C)C ({Thiocarbamoyl(N-2-FPh)}-GVGVP-X1)	27	27	24	15.2 (≈ 19.5 µM)	29	50	16 (≈ 20.5 µM)	13 (≈ 16.6 µM)	40	14.2 (≈ 18.2 µM)		92	30	31	30	16.5 (≈ 21.1 µM)	15.5 (≈ 19.8 µM)	15.2 (≈ 19.5 µM)
CC(C)[C@H](NC(=O)CNC(=O)[C@H](Cc1ccccc1)NC(=O)CNC(=O)Nc1cccc(F)c1)C(=O)N1CCC[C@H]1C(=O)N1CCN(c2nsc3ccccc23)CC1 ({X6-CO}-GFGVP-X1)	28	29	26		29	50			43			92	29	31	30			
CC(C)[C@H](NC(=O)CNC(=O)Nc1cccc(F)c1)C(=O)NCC(=O)N[C@H](C(=O)N1CCC[C@H]1C(=O)N1CCN(c2nsc3ccccc23)CC1)C(C)C ({X6-CO}-GVGVP-X1)	24	23	22		25	52			44			88	24	27	27			
COC(=O)Nc1nc2ccccc2[nH]1 [CARBENDAZIM]				22 (≈ 115 µM)	13			20 (≈ 105 µM)					13	15	14	24 (≈ 126 µM)		24 (≈ 126 µM)
CN[C@@H]1[C@H](O[C@H]2[C@H](O[C@H]3[C@H](O)[C@@H](O)[C@H](N=C(N)N)[C@@H](O)[C@@H]3N=C(N)N)O[C@@H](C)[C@]2(O)C=O)O[C@@H](CO)[C@H](O)[C@H]1O [STREPTOMYCIN]	14	13	11				20 (≈ 34.4 µM)			22 (≈ 37.8 µM)	18						21 (≈ 36.1 µM)	
